# Screening data from PubChem.
# This is a sample that favours compounds with a hit; in the whole collection about 3% have one here.
# 5HT1a ag: activates the human 5-HT1a serotonin receptor; P08908; CHO 5-HT1a Ga15 NFAT-bla reporter, FRET ratio; 0% basal, 100% maximal reference agonist; activation, % at 10 µM; hit rate 0.56% among 65,000; AID 567;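 active means activation above the screen-wide mean activation plus 3 SD, cut at about 19% in these data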;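 further: 0% = DMSO wells and 100% = 5-CT at EC100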
# S1P3 agonist: activates the human S1P3 receptor; S1P3 NFAT-BLA reporter cells, agonism, FRET ratio; relative to 1 µM S1P, basal subtracted; activation, % at 4.5 µM; hit rate 0.1% among 60,000;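 active means activation above the screen-wide mean plus 3 SD, cut at about 4.5% in these data, passing the limit was not always enough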
#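 Assay system: CHO cells stably expressing human S1P3, Gα16 and NFAT-β-lactamase reporter. Timing: overnight plating, 4 h compound 37 °C, 2 h substrate RT. Signal: β-lactamase FRET emission ratio 460/535 nm. Measure: percent activation versus median 1 µM S1P response, basal-subtracted, per plate. Repeats: primary screen single test, confirmation screen in triplicate.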
# 5-HT1A blocker: 5-HT1a (human) receptor antagonism. P08908. CHO 5-HT1a Ga15 NFAT-bla reporter, antagonist mode. inhibition, % at 10 µM. hit rate 0.68% among 62,000. AID 612;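 active means inhibition above the mean of all tested compounds plus 3 SD, cut at about 43% in these data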;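 further: receptor stimulated by 5-CT agonist at 100 nM near EC80; beta-lactamase reporter measured by ratiometric fluorescence of a cleavable substrate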
# 5HT1E ag: agonists of human 5-HT1E serotonin receptor; CHO 5-HT1E Ga15 NFAT-bla reporter, FRET; 0% DMSO wells, 100% control agonist wells; activation, % at 6 µM; hit rate 0.69% among 65,000; AID 574;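 active means activation above a set limit, the screen-wide mean activation plus 3 SD, cut at about 8.5% in these data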;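 further: 100% = positive control agonist at 1 µM giving full maximal response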
# Target sequence (P28566 whole entry, looked up): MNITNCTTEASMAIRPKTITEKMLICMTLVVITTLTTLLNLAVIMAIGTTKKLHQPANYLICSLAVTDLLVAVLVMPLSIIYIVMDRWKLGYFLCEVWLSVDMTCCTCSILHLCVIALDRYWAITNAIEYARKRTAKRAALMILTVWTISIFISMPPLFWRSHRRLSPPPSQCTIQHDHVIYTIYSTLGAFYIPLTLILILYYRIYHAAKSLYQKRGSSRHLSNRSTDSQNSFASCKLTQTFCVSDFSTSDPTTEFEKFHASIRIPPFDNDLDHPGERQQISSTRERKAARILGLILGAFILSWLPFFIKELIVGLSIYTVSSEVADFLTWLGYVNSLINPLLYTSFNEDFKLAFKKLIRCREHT
# S1P1 ag-PAM: S1P1 (human) agonism or agonism potentiation. P21453. S1P1 CRE-bla cells, forskolin, beta-lactamase FRET, potentiator mode; S1P1 agonist co-added at EC20, 2 nM; 100% = saturating reference agonist, 0% = basal. activation, % at 9.5 µM. hit rate 0.57% among 56,000;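 active means activation above a cutoff set at the mean activation of all tested compounds plus 3 SD, cut at about 54% in these data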;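 further: forskolin at 4 µM as EC80 and the EC20 agonist is SEW2871; 100% = SEW2871 at its EC100 plus forskolin at EC80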
# 5HT1E antag: antagonists of human 5-HT1E serotonin receptor | P28566 | CHO 5-HT1E Ga15 NFAT-bla reporter, FRET, antagonist | inhibition, % at 6 µM | hit rate 0.99% among 65,000 | AID 571;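 active means inhibition above a set limit, the mean inhibition across every tested compound plus 3 SD, cut at about 29% in these data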;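 further: signal is the 460 over 535 nm emission ratio of beta-lactamase substrate; 0% = agonist plus DMSO wells and 100% = wells without agonist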
# * marks the source's active call; other numbers are inactive results; · = not tested or not shown.
SMILES,5HT1a ag,S1P3 agonist,5-HT1A blocker,5HT1E ag,S1P1 ag-PAM,5HT1E antag
COc1cc(CN2CCC(C(=O)N3CCCC(C)C3)CC2)cc(Br)c1O (configuration not stated),-3,0,-5,-1,-3,0
COCCCNC(=O)c1c(N)n(/N=C/c2cccs2)c2nc3ccccc3nc12,86*,3,·,26*,-123,-31
CC(=O)CC1(O)C(=O)N(CN2CCN(c3ccccc3)CC2)c2ccccc21 (configuration not stated),0,-1,12,15*,14,19
Clc1ccc(CCNc2ncnc3nc[nH]c23)cc1,3,-2,6,0,85*,-3
COc1ccc(C(=O)N2CCN(C(=O)c3cc(OC)c(OC)c(OC)c3)CC2)cc1,1,0,-4,1,4,-10
Cn1c(=O)oc2cc(S(=O)(=O)NCCN3CCCCCC3)ccc21,-2,0,4,0,-19,-2
COc1cccc(C2=CC(c3cccc(OC)c3OC)n3nnnc3N2)c1 (configuration not stated),-2,-1,24,0,-12,10
Cc1cccc(C)c1OCC(O)CN (configuration not stated),-4,0,-3,24*,7,3
CC(C#N)Sc1nc2ccccc2c(=O)n1-c1ccccc1 (configuration not stated),1,2,9,1,21,2
O=C(Nc1ccccc1)N1CCN(c2nc3ccccc3s2)CC1,2,-1,-19,12*,0,-14
CCCCCCNc1cc2n(c(=O)n1)CCc1cc(OC)c(OC)cc1-2,1,-1,0,0,-65,39*
CN1C(=O)CC(N2CCN(c3ccc(Cl)c(Cl)c3)CC2)C1=O (configuration not stated),4,-5,·,0,-1,40*
O=C1c2[nH]nc(-c3ccccc3O)c2C(c2ccccc2F)N1Cc1ccco1 (configuration not stated),5,-1,43*,0,12,-2
COc1cccc(N2CCN(C3OC(=O)c4ccccc43)CC2)c1 (configuration not stated),-1,0,1,23*,1,8
COc1ccc(CC(=O)Nc2cc(Cl)ccc2O)cc1,0,1,-1,0,-7,-8
COc1ccc(C2C=C(c3ccccc3)Nc3nc(CCCO)nn32)cc1 (configuration not stated),-2,0,13,0,8,24
Cc1cc(C)c(O)c(-c2cc(C(=O)Nc3ccc(S(=O)(=O)N4CCOCC4)cc3)[nH]n2)c1,4,-2,-9,2,5,-10
CC(=O)Nc1nc2n(n1)C(c1ccccc1)C=C(c1ccccc1)N2 (configuration not stated),-2,-2,30,-1,·,34*
CCCn1c(C)cc(C(=O)COc2ncnc3sccc23)c1C,-3,0,-2,0,-21,-10
c1ccc(-c2nc(NC3CC3)nc(-n3ccnc3)n2)cc1,0,0,29,2,-11,29*
Cc1ccc(-c2nn(C)c(=O)c3ccccc23)cc1S(=O)(=O)N1CCCC1,0,0,10,2,-50,36*
O=C(c1cnc2sccn2c1=O)N(Cc1ccccc1)c1ccccn1,27*,0,-6,0,7,-6
Cn1c(=O)cc(OCCCC(=O)NCCN2CCN(c3ccccc3F)CC2)c2ccccc21,0,0,23,0,-14,-1
COc1ccc(-c2nnc(NC(=O)c3ccc(S(=O)(=O)N4CCCc5ccccc54)cc3)o2)cc1,-1,0,62*,0,10,-2
COCCCn1c(=N)c(C(=O)NCC2CCCO2)cc2c(=O)n3cccc(C)c3nc21 (configuration not stated),12,1,-34,4,-15,-10
SMILES,5HT1a ag,S1P3 agonist,5-HT1A blocker,5HT1E ag,S1P1 ag-PAM,5HT1E antag
COc1cc2c(cc1OC)-c1cc(NC3CCCCCCC3)nc(=O)n1CC2,2,1,29,0,-20,52*
O=C(Nc1ccc(F)cc1)N1CCN(c2nc3ccccc3s2)CC1,1,-2,-6,12*,22,-12
CC(C)(C)n1nnnc1C(c1cccc(C#N)c1)N1CCN2CCCC2C1 (configuration not stated),1,1,-7,1,10,-6
CC1=CCC2C(=O)N(c3ccc(C)c(Br)c3)C(=O)C2C1 (configuration not stated),13,-1,-2,13*,-2,-4
Cn1c(=O)n(CCc2ccccc2)c(=O)c2c1nc1n2CCN1c1ccccc1,-3,-1,0,1,-10,7
Cc1ccc(Cl)cc1N1CCN(CC(=O)Nc2ccc3[nH]c(=O)[nH]c3c2)CC1,0,-1,10,0,-7,-3
CCCCCC1CC(CC#CCN2CCOCC2)C(=O)O1 (configuration not stated),1,1,·,0,17,-5
COc1ccc(C2C=C(c3ccc(Br)s3)Nc3ncnn32)cc1OC (configuration not stated),-2,0,34,0,-29,34*
O=C(OC1CCOC1=O)c1ccc2ncsc2c1 (configuration not stated),-2,1,1,0,1,-2
CCc1cc2c(=O)c(-c3nc4ccccc4[nH]3)coc2c(CN2CCCC(C)C2)c1O (configuration not stated),3,-1,-15,1,32,4
COc1ccc(S(=O)(=O)N(C)CC(=O)NC2CC2)cc1,-1,-1,-9,0,-10,0
CC(=O)Nc1cc(OC(C)=O)c2nonc2c1OC(C)=O,7,-2,78*,1,98*,103*
Cc1cc(C(=O)COC(=O)c2csc3c2CCCC3)c(C)n1C,0,0,2,-1,79*,2
CCCc1cc(=O)n2[nH]c(Cc3ccccc3)nc2n1,-1,-1,-2,0,·,-1
O=C(Nc1cccc(-c2cn3ccsc3n2)c1)c1ccccc1,-1,0,2,83*,-9,4
Cc1ccc(-c2nnn(CC(=O)N(c3ccc(F)cc3)C(C(=O)NC3CCCC3)c3ccco3)n2)o1 (configuration not stated),0,0,16,0,-7,16
Cc1noc(C)c1CSc1nc2ccccc2c(=O)n1-c1ccc(F)cc1F,0,-2,46*,0,-4,21
N#Cc1ccc(Oc2cccnc2)cc1C#N,1,0,-6,0,·,-2
C=CCn1c(N)c(C(=O)Nc2ccccc2)c2nc3ccccc3nc21,27*,4,·,6,-60,1
COc1ccccc1NC(=O)Nc1nnc(C(C)C)s1,0,-3,·,0,21,29*
CC(C)(C)c1ccccc1OCCCCCNCCO,0,-1,-6,0,-15,-9
